ChEMBL document CHEMBL1687765, “NagZ inactivation prevents and reverts beta-lactam resistance, driven by AmpD and PBP 4 mutations, in Pseudomonas aeruginosa” (2010)
≈ marks a conversion by molar mass, not a printed value. Calls of active or inactive are those of the source. The rule behind the calls is not given here.

What was measured:
Pseudomonas aeruginosa [1] = experiment: Antimicrobial activity against ampD::lox, ampDh2::lox and ampDh3::lox gene-deficient Pseudomonas aeruginosa PAO1 by Etest method; format: functional
How it was run: (§1)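 Etest strips on Mueller-Hinton agar, read per manufacturer's recommendations; P. aeruginosa PAO1 triple mutant deficient in ampD, ampDh2 and ampDh3 (lox deletions). Agents tested by Etest: ceftazidime, cefepime, aztreonam, piperacillin, piperacillin-tazobactam, imipenem, meropenem.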

Pseudomonas aeruginosa [2] = experiment: Antimicrobial activity against ampD::lox gene-deficient Pseudomonas aeruginosa PAO1 harboring dacB gene by broth microdilution method in presence of 0.5 mM NagZ inhibitor PUGNAc; format: functional
How it was run: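 MICs of ceftazidime, aztreonam and piperacillin determined by broth microdilution in cation-adjusted Mueller-Hinton broth, with 0.5 mM of the N-acetyl-β-glucosaminidase (NagZ) inhibitor PUGNAc added alongside the β-lactam and untreated controls run in parallel; all measurements performed in triplicate.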

Pseudomonas aeruginosa [3] = experiment: Antimicrobial activity against ampD::lox gene-deficient Pseudomonas aeruginosa PAO1 harboring dacB gene by broth microdilution method; format: functional
How it was run: (§2)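 Broth microdilution MICs of ceftazidime, aztreonam and piperacillin in 100 μl cation-adjusted Mueller-Hinton broth, with or without NagZ inhibitor PUGNAc at 0.5 mM or 5 mM; measurements in triplicate.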

Pseudomonas aeruginosa [4] = experiment: Antimicrobial activity against ampD::lox gene-deficient Pseudomonas aeruginosa PAO1 harboring dacB gene by Etest method; format: functional
How it was run: (§3)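 MICs read from Etest strips on Mueller-Hinton agar per manufacturer's instructions; agents ceftazidime, cefepime, aztreonam, piperacillin, piperacillin-tazobactam, imipenem and meropenem.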

Pseudomonas aeruginosa [5] = experiment: Antimicrobial activity against ampD::lox gene-deficient Pseudomonas aeruginosa PAO1 by broth microdilution method in presence of 5 mM NagZ inhibitor PUGNAc; format: functional; how it was run: as §2
Pseudomonas aeruginosa [6] = experiment: Antimicrobial activity against Pseudomonas aeruginosa PAO1 by broth microdilution method in presence of 0.5 mM NagZ inhibitor PUGNAc; format: functional; how it was run: as §2
Pseudomonas aeruginosa [7] = experiment: Antimicrobial activity against ampD::lox gene-deficient Pseudomonas aeruginosa PAO1 by broth microdilution method in presence of 0.5 mM NagZ inhibitor PUGNAc; format: functional; how it was run: as §2
Pseudomonas aeruginosa [8] = experiment: Antimicrobial activity against ampD::lox, ampDh2::lox,ampDh3::lox and nagZ::lox gene-deficient Pseudomonas aeruginosa PAO1 by Etest method; format: functional; how it was run: as §3
Pseudomonas aeruginosa [9] = experiment: Antimicrobial activity against dacB::lox gene-deficient Pseudomonas aeruginosa PAO1 by broth microdilution method in presence of 5 mM NagZ inhibitor PUGNAc; format: functional; how it was run: as §2
Pseudomonas aeruginosa [10] = experiment: Antimicrobial activity against dacB::lox gene-deficient Pseudomonas aeruginosa PAO1 by broth microdilution method in presence of 0.5 mM NagZ inhibitor PUGNAc; format: functional; how it was run: as §2
Pseudomonas aeruginosa [11] = experiment: Antimicrobial activity against dacB::lox gene-deficient Pseudomonas aeruginosa PAO1 by broth microdilution method; format: functional; how it was run: as §2
Pseudomonas aeruginosa [12] = experiment: Antimicrobial activity against ampC::lox gene-deficient Pseudomonas aeruginosa PAO1 by Etest method; format: functional; how it was run: as §3
Pseudomonas aeruginosa [13] = experiment: Antimicrobial activity against ampD::lox gene-deficient Pseudomonas aeruginosa PAO1 by Etest method; format: functional; how it was run: as §3
Pseudomonas aeruginosa [14] = experiment: Antimicrobial activity against dacB::lox gene-deficient Pseudomonas aeruginosa PAO1 by Etest method; format: functional; how it was run: as §3
Pseudomonas aeruginosa [15] = experiment: Antimicrobial activity against ampR::lox gene-deficient Pseudomonas aeruginosa PAO1 by Etest method; format: functional; how it was run: as §3
Pseudomonas aeruginosa [16] = experiment: Antimicrobial activity against Pseudomonas aeruginosa PAO1 by broth microdilution method in presence of 5 mM NagZ inhibitor PUGNAc; format: functional; how it was run: as §2
Pseudomonas aeruginosa [17] = experiment: Antimicrobial activity against ampD::lox gene-deficient Pseudomonas aeruginosa PAO1 harboring dacB gene by broth microdilution method in presence of 5 mM NagZ inhibitor PUGNAc; format: functional; how it was run: as §2
Pseudomonas aeruginosa [18] = experiment: Antimicrobial activity against ampD::lox gene-deficient Pseudomonas aeruginosa PAO1 by broth microdilution method; format: functional; how it was run: as §2
Pseudomonas aeruginosa [19] = experiment: Antimicrobial activity against Pseudomonas aeruginosa PAO1 by broth microdilution method; format: functional; how it was run: as §2
Pseudomonas aeruginosa [20] = experiment: Antimicrobial activity against nagZ::lox gene-deficient Pseudomonas aeruginosa PAO1 by Etest method; format: functional; how it was run: as §3
Pseudomonas aeruginosa [21] = experiment: Antimicrobial activity against ampD::lox and nagZ::lox gene-deficient Pseudomonas aeruginosa PAO1 harboring dacB gene by Etest method; format: functional; how it was run: as §3
Pseudomonas aeruginosa [22] = experiment: Antimicrobial activity against Pseudomonas aeruginosa PAO1 by Etest method; format: functional; how it was run: as §3
Pseudomonas aeruginosa [23] = experiment: Antimicrobial activity against ampD::lox and nagZ::lox gene-deficient Pseudomonas aeruginosa PAO1 by Etest method; format: functional; how it was run: as §3
Pseudomonas aeruginosa [24] = experiment: Antimicrobial activity against dacB::lox and nagZ::lox gene-deficient Pseudomonas aeruginosa PAO1 by Etest method; format: functional; how it was run: as §3
Pseudomonas aeruginosa [25] = experiment: Antimicrobial activity against Pseudomonas aeruginosa PAO1 at 1 ug/ml; format: functional, organism-based
How it was run: (§4)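 Population analysis: serial dilutions of overnight MH broth cultures plated on MH agar with 0, 0.5, 1, 2, 4, 8 or 16 μg/ml ceftazidime; colonies counted after 24 h as CFU at each concentration; triplicate, mean ± standard deviation.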

Pseudomonas aeruginosa [26] = experiment: Antimicrobial activity against nagZ::lox gene-deficient Pseudomonas aeruginosa PAO1 at 1 ug/ml; format: functional, organism-based; how it was run: as §4
Pseudomonas aeruginosa [27] = experiment: Antimicrobial activity against ampD::lox and nagZ::lox gene-deficient Pseudomonas aeruginosa PAO1 by Etest method in presence of beta-lactamase inhibitor Tazobactam; format: functional
How it was run: (§5)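 MICs on Mueller-Hinton agar by Etest strips (piperacillin-tazobactam among the agents tested), per manufacturer's instructions.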

Pseudomonas aeruginosa [28] = experiment: Antimicrobial activity against ampD::lox and nagZ::lox gene-deficient Pseudomonas aeruginosa PAO1 harboring dacB gene by Etest method in presence of beta-lactamase inhibitor Tazobactam; format: functional; how it was run: as §3
Pseudomonas aeruginosa [29] = experiment: Antimicrobial activity against Pseudomonas aeruginosa PAO1 by Etest method in presence of beta-lactamase inhibitor Tazobactam; format: functional; how it was run: as §3
Pseudomonas aeruginosa [30] = experiment: Antimicrobial activity against dacB::lox gene-deficient Pseudomonas aeruginosa PAO1 by Etest method in presence of beta-lactamase inhibitor Tazobactam; format: functional; how it was run: as §3
Pseudomonas aeruginosa [31] = experiment: Antimicrobial activity against dacB::lox and nagZ::lox gene-deficient Pseudomonas aeruginosa PAO1 by Etest method in presence of beta-lactamase inhibitor Tazobactam; format: functional; how it was run: as §5
Pseudomonas aeruginosa [32] = experiment: Antimicrobial activity against ampD::lox, ampDh2::lox,ampDh3::lox and nagZ::lox gene-deficient Pseudomonas aeruginosa PAO1 by Etest method in presence of beta-lactamase inhibitor Tazobactam; format: functional; how it was run: as §5
Pseudomonas aeruginosa [33] = experiment: Antimicrobial activity against ampD::lox, ampDh2::lox and ampDh3::lox gene-deficient Pseudomonas aeruginosa PAO1 by Etest method in presence of beta-lactamase inhibitor Tazobactam; format: functional; how it was run: as §1
Pseudomonas aeruginosa [34] = experiment: Antimicrobial activity against nagZ::lox gene-deficient Pseudomonas aeruginosa PAO1 by Etest method in presence of beta-lactamase inhibitor Tazobactam; format: functional; how it was run: as §3
Pseudomonas aeruginosa [35] = experiment: Antimicrobial activity against ampR::lox gene-deficient Pseudomonas aeruginosa PAO1 by Etest method in presence of beta-lactamase inhibitor Tazobactam; format: functional; how it was run: as §3
Pseudomonas aeruginosa [36] = experiment: Antimicrobial activity against ampD::lox gene-deficient Pseudomonas aeruginosa PAO1 by Etest method in presence of beta-lactamase inhibitor Tazobactam; format: functional; how it was run: as §3
Pseudomonas aeruginosa [37] = experiment: Antimicrobial activity against ampC::lox gene-deficient Pseudomonas aeruginosa PAO1 by Etest method in presence of beta-lactamase inhibitor Tazobactam; format: functional; how it was run: as §3

SMILES	MIC (Pseudomonas aeruginosa [1])	MIC (Pseudomonas aeruginosa [2])	MIC (Pseudomonas aeruginosa [3])	MIC (Pseudomonas aeruginosa [4])	MIC (Pseudomonas aeruginosa [5])	MIC (Pseudomonas aeruginosa [6])	MIC (Pseudomonas aeruginosa [7])	MIC (Pseudomonas aeruginosa [8])	MIC (Pseudomonas aeruginosa [9])	MIC (Pseudomonas aeruginosa [10])	MIC (Pseudomonas aeruginosa [11])	MIC (Pseudomonas aeruginosa [12])	MIC (Pseudomonas aeruginosa [13])	MIC (Pseudomonas aeruginosa [14])	MIC (Pseudomonas aeruginosa [15])	MIC (Pseudomonas aeruginosa [16])	MIC (Pseudomonas aeruginosa [20])	MIC (Pseudomonas aeruginosa [21])	MIC (Pseudomonas aeruginosa [22])	MIC (Pseudomonas aeruginosa [23])	other results
C[C@H]1[C@H](NC(=O)/C(=N\OC(C)(C)C(=O)O)c2csc(N)n2)C(=O)N1S(=O)(=O)O [AZTREONAM]	32 µg/mL (≈ 73.5 µM)	32 µg/mL	32 µg/mL (≈ 73.5 µM)	64 µg/mL (≈ 147 µM)	3 µg/mL	3 µg/mL	3 µg/mL	8 µg/mL (≈ 18.4 µM)	3 µg/mL	4 µg/mL	12 µg/mL (≈ 27.6 µM)	2 µg/mL (≈ 4.59 µM)	12 µg/mL (≈ 27.6 µM)	24 µg/mL (≈ 55.1 µM)	4 µg/mL (≈ 9.19 µM)	3 µg/mL	4 µg/mL (≈ 9.19 µM)	–	–	–	MIC (Pseudomonas aeruginosa [17]): 24 µg/mL; MIC (Pseudomonas aeruginosa [18]): 6 µg/mL (≈ 13.8 µM); MIC (Pseudomonas aeruginosa [19]): 3 µg/mL (≈ 6.89 µM)
CO/N=C(\C(=O)N[C@@H]1C(=O)N2C(C(=O)[O-])=C(C[N+]3(C)CCCC3)CS[C@H]12)c1csc(N)n1 [CEFEPIME]	–	–	–	48 µg/mL (≈ 99.9 µM)	–	–	–	3 µg/mL (≈ 6.24 µM)	–	–	–	1 µg/mL (≈ 2.08 µM)	–	12 µg/mL (≈ 25 µM)	2 µg/mL (≈ 4.16 µM)	–	1.5 µg/mL (≈ 3.12 µM)	3 µg/mL (≈ 6.24 µM)	1.5 µg/mL (≈ 3.12 µM)	1.5 µg/mL (≈ 3.12 µM)	–
C[C@@H](O)[C@H]1C(=O)N2C(C(=O)O)=C(SCCNC=N)C[C@H]12 [IMIPENEM ANHYDROUS]	2 µg/mL (≈ 6.68 µM)	–	–	2 µg/mL (≈ 6.68 µM)	–	–	–	1.5 µg/mL (≈ 5.01 µM)	–	–	–	0.5 µg/mL (≈ 1.67 µM)	2 µg/mL (≈ 6.68 µM)	2 µg/mL (≈ 6.68 µM)	0.5 µg/mL (≈ 1.67 µM)	–	1 µg/mL (≈ 3.34 µM)	1 µg/mL (≈ 3.34 µM)	2 µg/mL (≈ 6.68 µM)	1 µg/mL (≈ 3.34 µM)	–
C[C@@H](O)[C@H]1C(=O)N2C(C(=O)O)=C(S[C@@H]3CN[C@H](C(=O)N(C)C)C3)[C@H](C)[C@H]12 [MEROPENEM]	1 µg/mL (≈ 2.61 µM)	–	–	1.5 µg/mL (≈ 3.91 µM)	–	–	–	1 µg/mL (≈ 2.61 µM)	–	–	–	0.25 µg/mL (≈ 0.652 µM)	1 µg/mL (≈ 2.61 µM)	0.5 µg/mL (≈ 1.3 µM)	0.25 µg/mL (≈ 0.652 µM)	–	0.38 µg/mL (≈ 0.991 µM)	0.5 µg/mL (≈ 1.3 µM)	0.38 µg/mL (≈ 0.991 µM)	0.5 µg/mL (≈ 1.3 µM)	MIC (Pseudomonas aeruginosa [24]): 0.38 µg/mL (≈ 0.991 µM)
CC(C)(O/N=C(\C(=O)N[C@@H]1C(=O)N2C(C(=O)[O-])=C(C[n+]3ccccc3)CS[C@H]12)c1csc(N)n1)C(=O)O [CEFTAZIDIME]	32 µg/mL (≈ 58.5 µM)	64 µg/mL	96 µg/mL (≈ 176 µM)	96 µg/mL (≈ 176 µM)	4 µg/mL	2 µg/mL	4 µg/mL	3 µg/mL (≈ 5.49 µM)	6 µg/mL	8 µg/mL	24 µg/mL (≈ 43.9 µM)	1 µg/mL (≈ 1.83 µM)	8 µg/mL (≈ 14.6 µM)	24 µg/mL (≈ 43.9 µM)	2 µg/mL (≈ 3.66 µM)	2 µg/mL	1 µg/mL (≈ 1.83 µM)	4 µg/mL (≈ 7.32 µM)	1.5 µg/mL (≈ 2.74 µM)	2 µg/mL (≈ 3.66 µM)	Activity (Pseudomonas aeruginosa [25]): Active; Activity (Pseudomonas aeruginosa [26]): Active; MIC (Pseudomonas aeruginosa [17]): 64 µg/mL; MIC (Pseudomonas aeruginosa [18]): 8 µg/mL (≈ 14.6 µM); MIC (Pseudomonas aeruginosa [19]): 2 µg/mL (≈ 3.66 µM)
CCN1CCN(C(=O)N[C@@H](C(=O)N[C@@H]2C(=O)N3[C@@H]2SC(C)(C)[C@@H]3C(=O)O)c2ccccc2)C(=O)C1=O [PIPERACILLIN]	–	256 µg/mL	384 µg/mL (≈ 742 µM)	–	24 µg/mL	4 µg/mL	24 µg/mL	–	24 µg/mL	32 µg/mL	64 µg/mL (≈ 124 µM)	–	–	–	–	4 µg/mL	–	–	–	–	MIC (Pseudomonas aeruginosa [27]): 3 µg/mL; MIC (Pseudomonas aeruginosa [28]): 16 µg/mL; MIC (Pseudomonas aeruginosa [29]): 2 µg/mL; MIC (Pseudomonas aeruginosa [30]): 64 µg/mL; MIC (Pseudomonas aeruginosa [31]): 3 µg/mL; MIC (Pseudomonas aeruginosa [32]): 8 µg/mL; MIC (Pseudomonas aeruginosa [33]): > 256 µg/mL; MIC (Pseudomonas aeruginosa [34]): 2 µg/mL; MIC (Pseudomonas aeruginosa [35]): 4 µg/mL; MIC (Pseudomonas aeruginosa [36]): 32 µg/mL; MIC (Pseudomonas aeruginosa [17]): 256 µg/mL; MIC (Pseudomonas aeruginosa [37]): 2 µg/mL; MIC (Pseudomonas aeruginosa [18]): 48 µg/mL (≈ 92.7 µM); MIC (Pseudomonas aeruginosa [19]): 4 µg/mL (≈ 7.73 µM)
